Reference: ChEMBL document CHEMBL1137710, “Synthesis and in vitro antitumor activity of new quinoxaline derivatives” (2009)

Key:
Format in all cases: functional
HL-60(TB) = test: Growth inhibition of human HL-60(TB) cells after 48 hrs by sulforhodamine B assay; details: HL-60, 48 h; for TGI: read-out: pTGI (converted)
Procedure, shortened: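 Tested only on compounds active in a three-line prescreen, in the NCI 60-human-tumour-cell-line panel over a 5-log dose range. Values come from dose–response curves as log10 molar GI50, the concentration inhibiting 50% net cell growth. Log10 TGI (total growth inhibition) and log10 LC50 (50% net cell death) were derived too. Mean graph midpoints include insensitive lines at the highest concentration tested.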

SR = test: Growth inhibition of human SR cells after 48 hrs by sulforhodamine B assay; details: for TGI: read-out: pTGI (converted)
Procedure, shortened: (§1)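 Run in the NCI 60-human-tumour-cell-line panel, tested over a 5-log dose range. Dose–response curves gave three values per cell line, each as a log10 molar concentration: GI50 (50% inhibition of net cell growth), TGI (total inhibition of net growth) and LC50 (50% net cell death). The mean graph midpoint is the arithmetic mean over all lines, with insensitive lines entered at the highest concentration tested.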

MOLT-4 = test: Growth inhibition of human MOLT4 cells after 48 hrs by sulforhodamine B assay; details: MOLT-4, 48 h; for TGI: read-out: pTGI (converted)
Procedure, shortened: (§2)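 NCI 60-human-tumor-cell-line panel, with compounds tested over a 5-log dose range. Values are taken from dose-response curves as log10 molar concentrations: GI50 is 50% net growth inhibition, TGI is total growth inhibition, and LC50 is 50% net cell death.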

EKVX = test: Growth inhibition of human EKVX cells after 48 hrs by sulforhodamine B assay; details: for TGI: read-out: pTGI (converted); procedure, shortened: as §2
HOP-92 = test: Growth inhibition of human HOP92 cells after 48 hrs by sulforhodamine B assay; details: HOP-92, 48 h; for TGI: read-out: pTGI (converted); procedure, shortened: as §2
NCI-H226 = test: Growth inhibition of human NCI-H226 cells after 48 hrs by sulforhodamine B assay; details: NCI-H226, 48 h; for TGI: read-out: pTGI (converted); procedure, shortened: as §2
NCI-H460 = test: Growth inhibition of human NCI-H460 cells after 48 hrs by sulforhodamine B assay; details: NCI-H460, 48 h; for TGI: read-out: pTGI (converted); procedure, shortened: as §2
COLO 205 = test: Growth inhibition of human COLO205 cells after 48 hrs by sulforhodamine B assay; details: COLO 205, 48 h; for TGI: read-out: pTGI (converted); procedure, shortened: as §2
HT-29 = test: Growth inhibition of human HT-29 cells after 48 hrs by sulforhodamine B assay; details: HT-29, 48 h; for TGI: read-out: pTGI (converted); procedure, shortened: as §2
KM12 = test: Growth inhibition of human KM12 cells after 48 hrs by sulforhodamine B assay; details: KM12, 48 h; for TGI: read-out: pTGI (converted); procedure, shortened: as §2
SF-539 = test: Growth inhibition of human SF539 cells after 48 hrs by sulforhodamine B assay; details: SF-539, 48 h; for TGI: read-out: pTGI (converted); procedure, shortened: as §2
SNB-19 = test: Growth inhibition of human SNB19 cells after 48 hrs by sulforhodamine B assay; details: SNB-19, 48 h; for TGI: read-out: pTGI (converted); procedure, shortened: as §1
SNB-75 = test: Growth inhibition of human SNB75 cells after 48 hrs by sulforhodamine B assay; details: SNB-75, 48 h; for TGI: read-out: pTGI (converted); procedure, shortened: as §1
UACC-257 = test: Growth inhibition of human UACC257 cells after 48 hrs by sulforhodamine B assay; details: UACC-257, 48 h; for CC50: read-out: pLC50 (the source's name) (converted); for TGI: read-out: pTGI (converted); procedure, shortened: as §1
OVCAR-3 = test: Growth inhibition of human OVCAR-3 cells after 48 hrs by sulforhodamine B assay; details: OVCAR-3, 48 h; for CC50: read-out: pLC50 (the source's name) (converted); for TGI: read-out: pTGI (converted); procedure, shortened: as §2
OVCAR-5 = test: Growth inhibition of human OVCAR5 cells after 48 hrs by sulforhodamine B assay; details: OVCAR-5, 48 h; for CC50: read-out: pLC50 (the source's name) (converted); for TGI: read-out: pTGI (converted); procedure, shortened: as §2
OVCAR-8 = test: Growth inhibition of human OVCAR8 cells after 48 hrs by sulforhodamine B assay; details: OVCAR-8, 48 h; for CC50: read-out: pLC50 (the source's name) (converted); for TGI: read-out: pTGI (converted); procedure, shortened: as §2
ACHN = test: Growth inhibition of human ACHN cells after 48 hrs by sulforhodamine B assay; details: for CC50: read-out: pLC50 (the source's name) (converted); for TGI: read-out: pTGI (converted)
RXF 393 = test: Growth inhibition of human RXF393 cells after 48 hrs by sulforhodamine B assay; details: RXF 393, 48 h; for CC50: read-out: pLC50 (the source's name) (converted); for TGI: read-out: pTGI (converted); procedure, shortened: as §2
TK-10 = test: Growth inhibition of human TK10 cells after 48 hrs by sulforhodamine B assay; details: TK-10, 48 h; for CC50: read-out: pLC50 (the source's name) (converted); for TGI: read-out: pTGI (converted); procedure, shortened: as §1
PC-3 = test: Growth inhibition of human PC3 cells after 48 hrs by sulforhodamine B assay; details: PC-3, 48 h; for CC50: read-out: pLC50 (the source's name) (converted); for TGI: read-out: pTGI (converted); procedure, shortened: as §2
NCI/ADR-RES = test: Growth inhibition of human NCI/ADR-RES cells after 48 hrs by sulforhodamine B assay; details: for CC50: read-out: pLC50 (the source's name) (converted); for TGI: read-out: pTGI (converted); procedure, shortened: as §2
MDA-MB-231 = test: Growth inhibition of human MDA-MB-231 cells after 48 hrs by sulforhodamine B assay; details: MDA-MB-231, 48 h; for CC50: read-out: pLC50 (the source's name) (converted); for TGI: read-out: pTGI (converted); procedure, shortened: as §2
[1] = Growth inhibition of human Hs 578T cells after 48 hrs by sulforhodamine B assay; details: for CC50: read-out: pLC50 (the source's name) (converted); for TGI: read-out: pTGI (converted); procedure, shortened: as §2
A498 = test: Growth inhibition of human A498 cells after 48 hrs by sulforhodamine B assay; details: A498, 48 h; procedure, shortened: as §2
SN12C = test: Growth inhibition of human SN12C cells after 48 hrs by sulforhodamine B assay; procedure, shortened: as §1
[2] = read-out: pLC50 (the source's name) (converted)

## Nc1cc(N)c2nc(-c3ccccc3)c(Oc3ccc(F)cc3)nc2c1
HL-60(TB)
  GI50: 18.6 µM
  LC50: > 100 µM
  TGI: 64.6 µM
SR
  GI50: 8.13 µM
  LC50 (concentration giving 50% net cell death): > 100 µM
  TGI: > 100 µM
MOLT-4
  GI50: 6.61 µM
  LC50: > 100 µM
  TGI: > 100 µM
EKVX
  GI50: 14.8 µM
  LC50 (50% net cell kill): 77.6 µM
  TGI: 33.9 µM
HOP-92
  GI50: 12.3 µM
  LC50 (50% net cell death): 72.4 µM
  TGI: 29.5 µM
NCI-H226
  GI50: 20.4 µM
  LC50: > 100 µM
  TGI: 49 µM
NCI-H460
  GI50: 39.8 µM
  LC50 (50% net cell kill): > 100 µM
  TGI: > 100 µM
COLO 205
  GI50: 20 µM
  LC50 (50% net cell kill): 66.1 µM
  TGI: 36.3 µM
HT-29
  GI50: 22.9 µM
  LC50: > 100 µM
  TGI: 51.3 µM
KM12
  GI50: 14.5 µM
  LC50 (50% net cell kill): > 100 µM
  TGI: 40.7 µM
SF-539
  GI50: 18.2 µM
  LC50: 70.8 µM
  TGI: 35.5 µM
SNB-19
  GI50: 17.4 µM
  LC50: 66.1 µM
  TGI: 33.9 µM
SNB-75
  GI50: 23.4 µM
  LC50: > 100 µM
  TGI: 49 µM
UACC-257
  GI50: 23.4 µM
  CC50: 77.6 µM
  TGI: 42.7 µM
OVCAR-3
  GI50: 15.5 µM
  CC50: > 100 µM
  TGI: 41.7 µM
OVCAR-5
  GI50: 20.4 µM
  CC50: > 100 µM
  TGI: 47.9 µM
OVCAR-8
  GI50: 22.4 µM
  CC50: 100 µM
  TGI: 47.9 µM
ACHN
  GI50: 13.8 µM
  CC50: 81.3 µM
  TGI: 33.1 µM
RXF 393
  GI50: 19.1 µM
  CC50: > 100 µM
  TGI: > 100 µM
TK-10
  GI50: 16.6 µM
  CC50: 64.6 µM
  TGI: 32.4 µM
PC-3
  GI50: 8.32 µM
  CC50: 83.2 µM
  TGI: 27.5 µM
NCI/ADR-RES
  GI50: 18.2 µM
  CC50: 70.8 µM
  TGI: 36.3 µM
MDA-MB-231
  GI50: 3.89 µM
  CC50: > 100 µM
  TGI: 28.8 µM
[1]
  GI50: 20 µM
  CC50: > 100 µM
  TGI: 53.7 µM

## Nc1cc(N)c2nc(-c3ccccc3)c(Sc3ccc(F)cc3)nc2c1
HL-60(TB)
  GI50: 38.9 µM
  LC50: > 100 µM
  TGI: > 100 µM
SR
  GI50: 35.5 µM
  LC50 (concentration giving 50% net cell death): > 100 µM
  TGI: > 100 µM
MOLT-4
  GI50: > 100 µM
  LC50: > 100 µM
  TGI: > 100 µM
EKVX
  GI50: 20.4 µM
  LC50 (50% net cell kill): 83.2 µM
  TGI: 41.7 µM
HOP-92
  GI50: 22.9 µM
  LC50 (50% net cell death): > 100 µM
  TGI: 55 µM
NCI-H226
  GI50: 19.1 µM
  LC50: > 100 µM
  TGI: 46.8 µM
NCI-H460
  GI50: 21.9 µM
  LC50 (50% net cell kill): > 100 µM
  TGI: 66.1 µM
COLO 205
  GI50: 21.9 µM
  LC50 (50% net cell kill): > 100 µM
  TGI: 47.9 µM
HT-29
  GI50: 17.8 µM
  LC50: > 100 µM
  TGI: 45.7 µM
KM12
  GI50: 20.9 µM
  LC50 (50% net cell kill): > 100 µM
  TGI: 49 µM
SF-539
  GI50: 21.4 µM
  LC50: 75.9 µM
  TGI: 39.8 µM
SNB-19
  GI50: 20 µM
  LC50: 87.1 µM
  TGI: 41.7 µM
SNB-75
  GI50: 20.9 µM
  LC50: > 100 µM
  TGI: 47.9 µM
UACC-257
  GI50: 16.6 µM
  CC50: 60.3 µM
  TGI: 31.6 µM
OVCAR-3
  GI50: 16.2 µM
  CC50: 69.2 µM
  TGI: 33.9 µM
OVCAR-5
  GI50: 19.1 µM
  CC50: > 100 µM
  TGI: 45.7 µM
OVCAR-8
  GI50: 16.6 µM
  CC50: 72.4 µM
  TGI: 34.7 µM
A498
  GI50: > 100 µM
A498; [2]
  CC50: > 100 µM
A498; read-out: pTGI (converted)
  TGI: > 100 µM
ACHN
  GI50: > 100 µM
  CC50: > 100 µM
  TGI: > 100 µM
RXF 393
  GI50: > 100 µM
  CC50: > 100 µM
  TGI: > 100 µM
SN12C
  GI50: > 100 µM
SN12C; [2]
  CC50: > 100 µM
SN12C; read-out: pTGI (converted)
  TGI: > 100 µM
TK-10
  GI50: > 100 µM
  CC50: > 100 µM
  TGI: > 100 µM
PC-3
  GI50: > 100 µM
  CC50: > 100 µM
  TGI: > 100 µM
NCI/ADR-RES
  GI50: 16.6 µM
  CC50: 72.4 µM
  TGI: 34.7 µM
MDA-MB-231
  GI50: 17.4 µM
  CC50: 83.2 µM
  TGI: 38 µM
[1]
  GI50: 26.9 µM
  CC50: > 100 µM
  TGI: 61.7 µM
